# Test results from ChEMBL document CHEMBL1125330, “N-substituted pyrazino[2,3-c][1,2,6]thiadiazine 2,2-dioxides. A new class of diuretics” (J Med Chem, 1992).
# Columns and labels:
# Rattus norvegicus [1] = assay: Volume of urine 3h after the compound was administered 125 mg/kg po in rat; type: ADME, organism-based; parameters: dose 125 mg/kg, route oral; conditions: in vivo
# Summary of the method: (§1)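 Onset/duration protocol: male Sprague-Dawley rats (HC/CFY, 175-200 g), food and water withdrawn for 18 h before and during the test. Single gavage dose in 1% carboxymethyl cellulose/0.1% Tween 80 (0.5 mL/100 g bw), then distilled water load (2.5 mL/100 g bw po). Two rats per metabolic cage, six pairs per group. Urine collected at 0-1, 1-2, 2-3, 3-4 and 4-6 h; Na+ by flame photometry. Vehicle controls; nonpaired Student t-test.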
# Rattus norvegicus [2] = assay: Urinary sodium 1 hr after the compound was administered 125 mg/kg po in rat; type: ADME, organism-based, Urine; parameters: dose 125 mg/kg, route oral; conditions: in vivo
# Summary of the method: (§2)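 Onset and duration study in fasted, water-loaded male Sprague-Dawley rats housed two per metabolic cage, six pairs per group. Single oral dose given, then water 2.5 mL/100 g po. Urine volume and sodium (flame photometry) measured over 0-1, 1-2, 2-3, 3-4 and 4-6 h intervals. Mean values compared with vehicle by Student t-test.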
# Rattus norvegicus [3] = assay: Mean sodium excretion in rats when compound administered at 80 mg/kg po and vehicle dosed at 315.88 umol/kg; type: ADME, organism-based; parameters: dose 80 mg/kg, route oral; conditions: in vivo
# Summary of the method: (§3)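 Male Sprague-Dawley rats (HC/CFY, 175-200 g) fasted and water-deprived 18 h before and during the test. Dosed by gavage at 2.5-160 mg/kg in 1% carboxymethyl cellulose/0.1% Tween 80, 0.5 mL/100 g bw. Immediately hydrated with water (2.5 mL/100 g bw, po). Urine collected 6 h in metabolic cages; Na+ and K+ by flame photometry; mean mequiv/6 h/kg bw; nonpaired Student t-test.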
# Rattus norvegicus [4] = assay: Mean urinary output in rats when compound administered at 80 mg/kg po and vehicle dosed at 315.88 umol/kg; type: ADME, organism-based, Urine; parameters: dose 80 mg/kg, route oral; conditions: in vivo
# Summary of the method: (§4)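 Water-loaded male Sprague-Dawley rats (HC/CFY, 175-200 g) fasted and without water for 18 h. Oral gavage of 2.5-160 mg/kg in 1% CMC with 0.1% Tween 80, then distilled water 2.5 mL/100 g po. Urine collected 6 h in metabolic cages, mean output in mL/6 h/kg bw. Unpaired Student t-test against vehicle; dose-response by linear regression.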
# Rattus norvegicus [5] = assay: Mean urinary output in rats when compound administered at 40 mg/kg po and vehicle dosed at 157.94 umol/kg; type: ADME, organism-based, Urine; parameters: dose 40 mg/kg, route oral; conditions: in vivo; summary of the method: as §4
# Rattus norvegicus [6] = assay: Mean sodium excretion in rats when compound administered at 160 mg/kg po and vehicle dosed at 631.76 umol/kg; type: ADME, organism-based; parameters: dose 160 mg/kg, route oral; conditions: in vivo; summary of the method: as §3
# Rattus norvegicus [7] = organism: Rattus norvegicus; assay: Dose required to produce increase in 50 % in urine production vs control groups; type: functional
# Summary of the method: (§5)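 Male Sprague-Dawley rats (HC/CFY, 175-200 g), fasted and water-deprived 18 h before and during the test. Compound dosed by gavage in 1% carboxymethyl cellulose/0.1% Tween 80, then water load 2.5 mL/100 g bw po. Urine collected 6 h in metabolic cages; Na+ by flame photometry. Effective doses vs vehicle controls derived by linear regression of dose-response data.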
# Rattus norvegicus [8] = assay: Urinary sodium 6 hr after the compound was administered 125 mg/kg po in rat; type: ADME, organism-based, Urine; parameters: dose 125 mg/kg, route oral; conditions: in vivo; summary of the method: as §1
# Rattus norvegicus [9] = assay: Mean Chlorine excretion in rats when compound administered at 20 mg/kg po and vehicle dosed at 78.97 umol/kg; type: ADME, organism-based; parameters: dose 20 mg/kg, route oral; conditions: in vivo
# Summary of the method: (§6)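 Male Sprague-Dawley rats (HC/CFY, 175-200 g), no food or water for 18 h before and during the test. Single gavage dose (2.5-160 mg/kg; vehicle 1% carboxymethyl cellulose/0.1% Tween 80, 0.5 mL/100 g bw), then distilled water 2.5 mL/100 g bw po. Individual metabolic cages, 6 h urine. K+ by flame photometry, Cl- colorimetric, as mequiv/6 h/kg bw; unpaired Student t-test vs control.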
# Rattus norvegicus [10] = assay: Mean Chlorine excretion in rats when compound administered at 10 mg/kg po and vehicle dosed at 39.48 umol/kg; type: ADME, organism-based; parameters: dose 10 mg/kg, route oral; conditions: in vivo; summary of the method: as §6
# [11] = Acute toxicity in mice when given po; type: organism-based; conditions: mouse, in vivo, read-out: DL50 (the source's name)
# Summary of the method: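 Male Swiss mice (SPF, HC/CFLP strain, 20–25 g), oral dosing; mortality followed over 15 days; LD50 derived by the Litchfield and Wilcoxon method.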
# Rattus norvegicus [12] = assay: Dose required to produce an excretion of 2 mequiv of Na+/kg bw/6h vs control groups; type: functional; summary of the method: as §5
# Rattus norvegicus [13] = assay: Mean Chlorine excretion in rats when compound administered at 2.5 mg/kg po and vehicle dosed at 9.87 umol/kg; type: ADME, organism-based; parameters: dose 2.5 mg/kg, route oral; conditions: in vivo; summary of the method: as §6
# Rattus norvegicus [14] = assay: Mean potassium excretion in rats when compound administered at 20 mg/kg po and vehicle dosed at 78.97 umol/kg; type: ADME, organism-based; parameters: dose 20 mg/kg, route oral; conditions: in vivo; summary of the method: as §6
# Rattus norvegicus [15] = assay: Volume of urine 1 hr after the compound was administered 125 mg/kg po in rat; type: ADME, organism-based; parameters: dose 125 mg/kg, route oral; conditions: in vivo; summary of the method: as §1
# Rattus norvegicus [16] = assay: Mean Chlorine excretion in rats when compound administered at 40 mg/kg po and vehicle dosed at 157.94 umol/kg; type: ADME, organism-based; parameters: dose 40 mg/kg, route oral; conditions: in vivo; summary of the method: as §6
# Rattus norvegicus [17] = assay: Mean sodium excretion in rats when compound administered at 40 mg/kg po and vehicle dosed at 157.94 umol/kg; type: ADME, organism-based; parameters: dose 40 mg/kg, route oral; conditions: in vivo; summary of the method: as §3
# Rattus norvegicus [18] = assay: Mean urinary output in rats when compound administered at 10 mg/kg po and vehicle dosed at 39.48 umol/kg; type: ADME, organism-based, Urine; parameters: dose 10 mg/kg, route oral; conditions: in vivo; summary of the method: as §4
# Rattus norvegicus [19] = assay: Volume of urine 6 hr after the compound was administered 125 mg/kg po in rat; type: ADME, organism-based; parameters: dose 125 mg/kg, route oral; conditions: in vivo; summary of the method: as §1
# Rattus norvegicus [20] = assay: Mean potassium excretion in rats when compound administered at 160 mg/kg po and vehicle dosed at 631.76 umol/kg; type: ADME, organism-based; parameters: dose 160 mg/kg, route oral; conditions: in vivo; summary of the method: as §6
# Rattus norvegicus [21] = assay: Mean potassium excretion in rats when compound administered at 40 mg/kg po and vehicle dosed at 157.94 umol/kg; type: ADME, organism-based; parameters: dose 40 mg/kg, route oral; conditions: in vivo; summary of the method: as §3
# Rattus norvegicus [22] = assay: Urinary sodium 3h after the compound was administered 125 mg/kg po in rat; type: ADME, organism-based, Urine; parameters: dose 125 mg/kg, route oral; conditions: in vivo; summary of the method: as §2
# Rattus norvegicus [23] = assay: Mean potassium excretion in rats when compound administered at 80 mg/kg po and vehicle dosed at 315.88 umol/kg; type: ADME, organism-based; parameters: dose 80 mg/kg, route oral; conditions: in vivo; summary of the method: as §3
structure (smiles),measurement,setting,value
Nc1nc(N)c2nc(-c3ccccc3)c(N)nc2n1,Urine volume,Rattus norvegicus [1],2.73 mL
same,Urinary Na+,Rattus norvegicus [2],0.04 m equiv
same,Na,Rattus norvegicus [3],3.37 m equiv 6hr-1 kg-1 (body weight)-1
same,V,Rattus norvegicus [4],44.92 ml 6hr-1 (kg of body weight)-1
same,V,Rattus norvegicus [5],38.1 ml 6hr-1 (kg of body weight)-1
same,Na,Rattus norvegicus [6],3.32 m equiv 6hr-1 kg-1 (body weight)-1
same,ED50,Rattus norvegicus [7],34.5 mg/kg
same,Urinary Na+,Rattus norvegicus [8],0.46 m equiv
same,Cl-,Rattus norvegicus [9],1.83 m equiv 6hr-1 kg-1 (body weight)-1
same,Cl-,Rattus norvegicus [10],1.89 m equiv 6hr-1 kg-1 (body weight)-1
same,LD50,[11],344 mg/kg
same,ED2,Rattus norvegicus [12],3.8 mg/kg
same,Cl-,Rattus norvegicus [13],1.34 m equiv 6hr-1 kg-1 (body weight)-1
same,K,Rattus norvegicus [14],0.16 m equiv 6hr-1 kg-1 (body weight)-1
same,Urine volume,Rattus norvegicus [15],0.48 mL
same,Cl-,Rattus norvegicus [16],2.83 m equiv 6hr-1 kg-1 (body weight)-1
same,Na,Rattus norvegicus [17],2.88 m equiv 6hr-1 kg-1 (body weight)-1
same,V,Rattus norvegicus [18],31.13 ml 6hr-1 (kg of body weight)-1
same,Urine volume,Rattus norvegicus [19],4.36 mL
same,K,Rattus norvegicus [20],0.21 m equiv 6hr-1 kg-1 (body weight)-1
same,K,Rattus norvegicus [21],0.18 m equiv 6hr-1 kg-1 (body weight)-1
same,Urinary Na+,Rattus norvegicus [22],0.19 m equiv
same,K,Rattus norvegicus [23],0.14 m equiv 6hr-1 kg-1 (body weight)-1
